Data on 19 compounds can be found in ChEMBL document CHEMBL1138796, “Novel 5-HT7 receptor inverse agonists. Synthesis and molecular modeling of arylpiperazine- and 1,2,3,4-tetrahydroisoquinoline-based arylsulfonamides” (J Med Chem, 2004).

For data set [1], the target named is 5-hydroxytryptamine receptor 7 (Rattus norvegicus) (UniProt P32305). The data set is described as follows: Effect on basal adenylate cyclase activity relative to potency of methiothepin using rat 5-HT7 receptor expressed in HEK cells. The format is cell-based. Conditions: HEK293.
5-hydroxytryptamine receptor 7 (Rattus norvegicus), sequence (P32305 whole entry): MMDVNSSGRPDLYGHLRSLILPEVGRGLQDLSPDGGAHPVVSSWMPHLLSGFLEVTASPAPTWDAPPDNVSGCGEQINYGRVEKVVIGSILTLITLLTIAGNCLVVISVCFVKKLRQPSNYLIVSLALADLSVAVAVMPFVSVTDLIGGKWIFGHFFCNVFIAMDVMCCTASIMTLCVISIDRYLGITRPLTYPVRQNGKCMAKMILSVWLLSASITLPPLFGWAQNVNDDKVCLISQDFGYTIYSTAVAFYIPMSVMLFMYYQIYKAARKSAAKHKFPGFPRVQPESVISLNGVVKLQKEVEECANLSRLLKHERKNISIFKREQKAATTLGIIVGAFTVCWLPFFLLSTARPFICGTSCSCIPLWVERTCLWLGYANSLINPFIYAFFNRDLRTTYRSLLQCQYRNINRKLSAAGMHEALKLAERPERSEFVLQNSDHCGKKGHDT
A short description of data set [2]: pKa. In kind it is physicochemical.
The target of data set [3] is 5-hydroxytryptamine receptor 7 (Rattus norvegicus, UniProt P32305). Put plainly: Binding affinity towards rat 5-HT7 receptor expressed in HEK cells. In kind it is cell-based, HEK293. The essentials: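 Membranes of HEK cells expressing rat 5-HT7, resuspended in 50 mM Tris HCl pH 7.4 with 0.5 mM EDTA, 10 mM MgSO4, 2 mM CaCl2, 10 µM pargyline, 0.1% ascorbic acid; 20 µg protein with 0.3 nM [3H]5-CT, 2 h at room temperature; nonspecific binding with 10 µM 5-HT; filtration, scintillation counting; IC50 by log regression, Ki via Cheng-Prusoff.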
5-hydroxytryptamine receptor 7, sequence (P32305 whole entry): as above

Data set [4] is described as follows: Partition coefficient (logP). The format is physicochemical. As to conditions: octanol/water.

Where “and” joins values, the source holds several entries; their conditions need not be identical. Identical values can stand only once.

Take `CCN(CCCN1CCc2cc(OC)ccc2C1)S(=O)(=O)c1ccccc1`: in data set [1], the cAMP is -93%. This compound returned a pKa in data set [2] of 7.4. Also, the Ki in data set [3] worked out at 54 nM. Also, the logP in data set [4] (read-out: logP) stood at 3.1.
For the compound `CCN(CCCN1CCc2cc(OC)ccc2C1)S(=O)(=O)c1ccc(OC)cc1`, the cAMP in data set [1] is -94%. Further, the pKa in data set [2] stood at 7.4. In addition, the affinity in data set [3] corresponds to a Ki of 29 nM. For the same compound, the log partition coefficient (logP) in data set [4] (read-out: logP) came out at 3.3.
Take `CCN(CCCN1CCN(c2ccccc2OC)CC1)S(=O)(=O)c1ccc(C)cc1`: the cAMP in data set [1] is -93%. In data set [3], this compound yielded an inhibitory constant (Ki) of 19 nM.
`COc1ccc(S(=O)(=O)NCCCN2CCc3cc(OC)ccc3C2)cc1`: the cAMP in data set [1] is -84%. The same compound gave a pKa in data set [2] of 7. The compound also gave an inhibition constant Ki in data set [3] of 1200 nM. Moreover, the logP in data set [4] (read-out: logP) is 2.5.
In the case of `CSc1ccc2c(c1)[C@@H](N1CCN(C)CC1)Cc1ccccc1S2`, the cAMP in data set [1] is -100%. In addition, in data set [2], the pKa came to 8.1. Moreover, the logP in data set [4] (read-out: logP) is 3.4.
On to `CCN(CCCN1CCc2cc(OC)ccc2C1)S(=O)(=O)c1ccc(C)cc1`, for which, in data set [1], the cAMP was -95%. In addition, the pKa in data set [2] was determined as 7.4. Besides, the Ki in data set [3] stood at 11 nM. The logP in data set [4] (read-out: logP) was 3.8.
In data set [2], `Cc1cccc(S(=O)(=O)N2CCC[C@@H]2CCN2CCC(C)CC2)c1` [SB-258741] returned a pKa of 10.4. The affinity in data set [3], expressed as Ki, was 3 nM. Besides, the logP in data set [4] (read-out: logP) was determined as 3.7.
For the compound `COc1ccc2c(c1)CCN(CCCNS(=O)(=O)c1ccc(C)cc1)C2`, the cAMP in data set [1] was -61%. Besides, the pKa in data set [2] was 7. In data set [3], this compound gave a Ki of 520 nM. Further, in data set [4] (read-out: logP), the lipophilicity (logP) worked out at 3.
The like results for `COc1ccc2c(c1)CCN(CCCNS(=O)(=O)c1ccccc1)C2` were, in that order, -36%, 7, 75 nM and 2.3.
Consider `COc1ccc2[nH]cc(C3=CCN(Cc4ccccc4)CC3)c2c1`, for which, in data set [1], the cAMP is -65%. Further, the pKa in data set [2] worked out at 7.7. The compound also registered a Ki in data set [3] of 1100 nM. Further, the logP in data set [4] (read-out: logP) was 4.3.
The like results for `COc1ccccc1N1CCN(CCNS(=O)(=O)c2ccc(C)cc2)CC1` were, in that order, -66%, 7.4, 75 nM and 2.2.
`COc1ccc2c(c1)c(CCN(C)C)cn2C`: the cAMP in data set [1] was -7%. The compound also showed a pKa in data set [2] of 9.2. In addition, in data set [3], the affinity corresponds to a Ki of 1180 nM. Further, the logP in data set [4] (read-out: logP) turned out to be 2.7.
For the compound `COc1ccccc1N1CCN(CCCNS(=O)(=O)c2ccc(C)cc2)CC1`, in data set [1], the cAMP is -20%. In data set [2], this compound returned a pKa of 7.5. Moreover, the Ki in data set [3] turned out to be 52 nM. The logP in data set [4] (read-out: logP) was determined as 2.6.
For the compound `CC1CCN(CC[C@H]2CCCN2S(=O)(=O)c2cccc3ccccc23)CC1`, the pKa in data set [2] is 10.4. This compound returned a Ki in data set [3] of 10 nM. Also, the lipophilicity (logP) in data set [4] (read-out: logP) came to 4.2.
`COc1ccc2c(c1)CCN(CCCNS(=O)(=O)c1cccc3ccccc13)C2`: in data set [1], the cAMP is -104%. The compound further returned a pKa in data set [2] of 7. The Ki in data set [3] was found to be 360 nM. In addition, the logP in data set [4] (read-out: logP) stood at 3.6.
With `CC1CCN(CC[C@H]2CCCN2S(=O)(=O)c2cccc(O)c2)CC1`, in data set [2], the pKa is 10.4. Also, in data set [3], the Ki was found to be 1 nM. In data set [4] (read-out: logP), the logP was 2.7.
Take `CCN(CCCN1CCc2cc(OC)ccc2C1)S(=O)(=O)c1cccc2ccccc12`: in data set [1], the cAMP is -91%. Further, in data set [2], the pKa turned out to be 7.4. The compound further yielded a Ki in data set [3] of 19 nM. In data set [4] (read-out: logP), the logP is 4.3.
`COc1ccc2c(c1)N(CCN(C)C)CCO2` yielded a pKa in data set [2] of 8.6. For the same compound, in data set [3], the Ki was 1180 nM and 1100 nM. For the same compound, the logP in data set [4] and in data set [4] (read-out: logP) was 1.6 throughout.
Consider `COc1ccc(S(=O)(=O)NCCCN2CCN(c3ccccc3OC)CC2)cc1`, for which the cAMP in data set [1] is -35%. For the same compound, the pKa in data set [2] was 7.5. The compound also yielded a Ki in data set [3] of 100 nM. Also, the logP in data set [4] (read-out: logP) was 2.1.

As usually defined, the pKa is the negative logarithm of the acid dissociation constant. Higher therefore signals a weaker acid or stronger base. Usually Ki stands for a measure of affinity in units of concentration, obtained from inhibition or displacement. High values mean lower affinity, low ones higher affinity. As a reminder, the logP is a log measure of how a compound divides between an organic and an aqueous phase.
